# Measured values of several laboratories.
# Protocols differ between the studies behind these lines.
# Target: Dual specificity mitogen-activated protein kinase kinase 1 (MAP2K1, Homo sapiens, UniProt Q02750)
Compound,test,setting,remaining binding [%]
Cc1cnc(Nc2ccc(C(=O)N3CCC(N4CCCC4)CC3)cc2)nc1-c1cc2ccccc2s1,"binding, competition with immobilised ligand",1 µM,25
C[C@@H](c1ccc(-n2cnc3c(N)ncnc32)cc1)N1CCc2nn(C)c(Cc3ccccc3)c2C1=O,"binding, competition with immobilised ligand",0.1 µM,89
c1cnn2ncc(-c3ccnc(N4CCC45COC5)n3)c2c1,"binding, competition with immobilised ligand",1 µM,69
Cc1c(-c2ccccc2)oc2c(C(=O)OCCN3CCCCC3)cccc2c1=O,"cell-free assay, competition with immobilised ligand",10 µM,95
O=C(NCc1ncc(C(F)(F)F)cc1Cl)c1ccc2c(c1)C1(CCS(=O)(=O)CC1)[C@@H](C1CC1)N2S(=O)(=O)c1ccc(F)cc1,"cell-free assay, competition with immobilised ligand",1 µM,91
CNC(=O)c1cc(Oc2ccc(NC(=O)Nc3ccc(Cl)c(C(F)(F)F)c3)cc2)ccn1,"cell-free assay, competition with immobilised ligand",10 µM,99
COc1cnc(Nc2cccc(S(N)(=O)=O)c2)nc1N1CCN(c2ccccc2)C(=O)C1,"binding, competition with immobilised ligand",1 µM,91
C[C@@H](c1cccc(C#N)c1)n1cc(Cl)cc(C(N)=O)c1=N,"cell-free assay, competition with immobilised ligand",1 µM,80
CS(=O)(=O)CCNCc1ccc(-c2ccc3ncnc(Nc4ccc(OCc5cccc(F)c5)c(Cl)c4)c3c2)o1,"cell-free assay, competition with immobilised ligand",10 µM,87
N#Cc1ccccc1CSc1nnc2c(n1)[nH]c1ccccc12,"binding, competition with immobilised ligand",10 µM,95
CN1CC[C@H](c2c(O)cc(O)c3c(=O)cc(-c4ccccc4Cl)oc23)[C@H](O)C1,"cell-free assay, competition with immobilised ligand",10 µM,92
C[C@@H]1CN(c2ccc3ncc(-c4ccc5[nH]nc(C6CC6)c5c4)n3n2)C[C@H](C)O1,"binding, competition with immobilised ligand",0.5 µM,100
CC(C)(C)c1ccc(-c2nc(CBr)nn2-c2cccc(O)c2)cc1,"cell-free assay, competition with immobilised ligand",10 µM,83
COc1ncc2cc3ccccc3nc2c1C#N,"cell-free assay, competition with immobilised ligand",5 µM,90
Cc1cnn2ncc(-c3ccnc(N(C)C)n3)c2c1,binding,1 µM,82
CC1=C(C#N)C(c2ccc3c(c2)c(NC(=O)c2ccccc2C)nn3C)C(C#N)=C(C)N1,"cell-free assay, competition with immobilised ligand",1 µM,87
Cc1ccc(NC(=O)c2ccc(CN3CCN(C)CC3)cc2)cc1Nc1nccc(-c2cccnc2)n1,"cell-free assay, competition with immobilised ligand",10 µM,94
CN(CCCC(F)(F)F)c1nccc(-c2cnn3ncccc23)n1,"binding, competition with immobilised ligand",1 µM,99
COc1ccc2cc(OCC3(C(=O)O)CN(C(=O)c4ccc(F)cc4)C3)ccc2c1,"cell-free assay, competition with immobilised ligand",1 µM,100
O=C(NCCCN1CCOCC1)c1ccc(Nc2ncc(Cl)c(-c3ccc(Cl)s3)n2)cc1,"binding, competition with immobilised ligand",1 µM,63
C[C@H]1CCN(c2nccc(-c3cnn4ncccc34)n2)C1,"binding, competition with immobilised ligand",1 µM,66
O=C1CCc2cc(Nc3cc(OC4CCOCC4)c([N+](=O)[O-])cc3Cl)ccc2N1,"cell-free assay, competition with immobilised ligand",1 µM,72
O=C(NCC1CCOCC1)c1n[nH]cc1NC(=O)c1c(F)cccc1F,"binding, competition with immobilised ligand",1 µM,100
COC(=O)Nc1nc2cc(C(=O)c3ccccc3)ccc2[nH]1,"cell-free assay, competition with immobilised ligand",0.1 µM,100
CN(C)c1ncnc(-c2ccc3nc(Nc4cc(CN5CCN(C(=O)CC(F)(F)F)CC5)ccn4)[nH]c3c2)c1Cl,"cell-free assay, competition with immobilised ligand",1 µM,78
C=CC(=O)N1CCC(C(=O)NCC(=O)N2CCN(c3nc(-c4cnc(N)nc4C(F)F)nc(N4CCOCC4)n3)CC2)CC1,"binding, competition with immobilised ligand",1 µM,69
CCCOc1ccc([C@@H]2[C@@H](C(=O)O)[C@H](c3ccc4c(c3)OCO4)CN2CC(=O)Nc2c(CC)cccc2CC)cc1,"cell-free assay, competition with immobilised ligand",1 µM,93
COc1cc2ncnc(Nc3ccc(F)c(Cl)c3)c2cc1OCCCN1CCOCC1,"cell-free assay, competition with immobilised ligand",0.1 µM,100
O=C(c1ccc(Nc2ncc(Cl)c(-c3cc4ccccc4s3)n2)cc1)N1CCC(N2CCCC2)CC1,"binding, competition with immobilised ligand",1 µM,21
Cc1nc(Nc2ncc(C(=O)Nc3c(C)cccc3Cl)s2)cc(N2CCN(CCO)CC2)n1,"cell-free assay, competition with immobilised ligand",0.1 µM,89
CN(c1nccc(-c2cnn3ncccc23)n1)C1CC1,binding,1 µM,100
Cc1nc(Cc2cccc(C(F)(F)F)c2)sc1-c1ccc(C(N)=O)nc1,"cell-free assay, competition with immobilised ligand",1 µM,100
